High-throughput results: PubChem, several laboratories
KCC2 mod: KCC2 cotransporter modulators, thallium flux, primary screen, cell-based, HEK293 KCC2, FluoZin-2 fluorescence, MLSMR; B-score of Tl+ flux slope (higher = more flux/activation; lower = inhibition) at 10 µM; 190,000 compounds, 2.2% hits; Solute carrier family 12 member 5 (Homo sapiens), Q9H2X9; KCC2 cells, thallium flux FluoZin-2 fluorescence;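 active = thallium flux slope and its plate-corrected score both differing from the plate sample mean at a set confidence after two filtering rounds, in either direction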;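 also: slope of fluorescence scaled to starting intensity during 10 to 20 s after thallium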
L major viab: Leishmania major promastigote growth inhibition, primary screen; Leishmania major promastigotes, resazurin fluorescence viability; inhibition, % at 10 µM; 200,000 compounds, 9% hits; in the data active = inhibition above about 50%;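 also: promastigotes grown with compound for 44 hours at 28 °C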
Diaphorase act: compounds boosting diaphorase resazurin reduction – biochemical, uHTS, resorufin fluorescence, counter-screen for diaphorase-coupled primary assays, primary screen | 190,000 compounds, 0.005% hits | AID 1229, 2008 | Diaphorase/resazurin coupled assay, 16 min; stronger effect = higher value; 1 = vehicle wells, 0 = NADH-free wells | activation factor at 20 µM;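 active = diaphorase activity raised at least twofold by the compound at 20 µM; inactive = activation factor below 2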
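Assay system: bacterial diaphorase enzyme (C. kluyveri) / Input: enzyme 0.07 U/mL final / Medium: 50 mM HEPES pH 7.4 with 4.542 mM MgCl2, 0.005% Tween 20 / Doses: single compound dose of 20 µM, 1% DMSO final / Incubation: 16 min enzyme reaction, ambient temperature / Signal: fluorescence, excitation 544 nm and emission 590 nm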
Diaphorase inh: diaphorase inhibitors and chemical oxidizers, primary screen, counter-screen for diaphorase-coupled primary assays, biochemical, uHTS, resorufin fluorescence; diaphorase resazurin-to-resorufin fluorescence, NADH, 16 min; bacterial (C. kluyveri) enzyme, not human; inhibition, % at 20 µM; 190,000 compounds, 0.69% hits; AID 1217, 2008;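 active = primary screen inhibition at 20 µM above a set limit, cut at about 50% in these data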
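Test system: Clostridium kluyveri diaphorase enzyme / Quantity: diaphorase at 0.14 U/mL in enzyme working solution / Incubation: 16-min room-temperature incubation before reading / Benchmarks: NADH-free wells as positive control, DMSO-only neutral wells / Signal: resorufin fluorescence 544/590 nm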
WT yeast gro inh: growth inhibition of WT strain, primary screen, mitochondrial fusion inhibitor project, WT and mutant strains, chemical genetic | mitochondrial fusion phenotypic screen | inhibition, % at 10 µM | 190,000 compounds, 2.1% hits | AID 1362, 2008; in the data active = inhibition above about 58%; tested in S. cerevisiae
ROMK primary: ROMK potassium channel modulators, primary screen, cell-based, thallium flux, MLSMR library. Tet-inducible ROMK, thallium flux fluorescence; actives lie on both sides. B-score at 10 µM. 130,000 compounds, 2% hits. AID 1918, 2009;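 active = signal ratio slope over the read window, or its plate-corrected B-score, at least 3 SD from the plate mean, either direction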;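 also: B-score of the F/F0 ratio slope over 7 to 12 s after thallium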
A number is an active result; - = inactive; . = no result given. This is a sample that favours compounds with a hit; in the whole collection about 12% have one here.

SMILES	KCC2 mod	L major viab	Diaphorase act	Diaphorase inh	WT yeast gro inh	ROMK primary
Cc1ccc(CNC(=O)c2cc3c(=O)n4ccccc4nc3n(Cc3ccco3)c2=N)cc1	.	.	-	90	.	-
COc1ccc(C2N=C(c3ccccc3)C(C)(C)N2O)cc1 (stereo not given)	-	-	-	-	-	-
CCNC(=S)N/N=C1\C(=O)c2cccc3cccc1c23	24	-	-	-	-	-
Cc1ccccc1OCCCn1c(CO)nc2ccccc21	-	-	-	-	-	-
Cn1c(=O)c2c(nc(CN3CCc4ccccc4C3)n2Cc2cccc(Cl)c2)n(C)c1=O	-	56.2	-	-	-	.
CC(=O)NC1(c2nnnn2CCOC(=O)Nc2ccc(Cl)cc2)CCCC1	-	-	-	-	-	-
CCc1ccc2nc(NC(=O)c3cc(C)on3)sc2c1	42	-	-	-	-	.
CCn1c(Cc2cccc3ccccc23)nnc1SCC(=O)Nc1nccs1	-	-	-	-	-	-
CCO[C@H]1OC(C(=O)N2CCN(Cc3ccc4c(c3)OCO4)CC2)=C[C@@H](c2ccccc2)[C@@H]1CCCO	-	-	-	-	-	.
O=C(Nc1nc(=O)c2ccccc2s1)c1ccccc1	41.7	-	-	-	-	2.96
CN1CCN(C(=S)Nc2cc([N+](=O)[O-])ccc2Cl)CC1	-	66	-	-	-	.
CC(C)(C)n1nnnc1C(c1cccnc1)N1CCN(C(=O)c2ccco2)CC1 (stereo not given)	-	67.7	-	-	-	.
O=C(NCC(c1cccnc1)N1CCN(c2ccc(F)cc2)CC1)c1cccc(Cl)c1 (stereo not given)	.	96	-	-	-	-
CN(C)c1nn(C(=O)Nc2cccc(C(F)(F)F)c2)cc1-c1ccccc1	-	-	-	-	63	.
COc1ccccc1-c1ccc(SCc2ccc([N+](=O)[O-])cc2)nn1	-	-	-	-	-	-
Cc1cnn(C(=S)NCC2CCCO2)c1 (stereo not given)	-	-	-	-	-	.
Cc1ccc2nc(NC(=O)CCNS(=O)(=O)c3ccc(Br)s3)sc2c1	-	98	-	-	-	.
O=C(Nc1ccc(Cl)cc1)ON=C1CCCC1	-	-	-	-	-	.
O=C1C2ON(c3ccccc3)C(c3cccnc3)C2C(=O)N1c1ccccc1 (stereo not given)	-	-	-	-	-	-
COCCn1c(SCC(=O)Nc2ccccc2C)nc2c(oc3ccccc32)c1=O	-	-	-	-	-	-
CC(=O)c1cccc(CN2CCCC(CCC(=O)NCc3ccc(F)c(F)c3)C2)c1 (stereo not given)	.	98.3	-	-	-	-
CC(C)Oc1cccc(C(=O)C2CCCN(C(=O)c3ccnn3C)C2)c1 (stereo not given)	-	-	-	-	-	-
O=C(NCCCn1ccnc1)c1noc2c1CCc1ccccc1-2	-	88.4	-	-	-	.
CCOC(=O)N/N=C/c1c(C)nn(-c2ccccc2Cl)c1Cl	-	-	-	-	-	.
O=C(Nc1cccc2nsnc12)c1cccnc1	-	78.2	-	-	-	-
SMILES	KCC2 mod	L major viab	Diaphorase act	Diaphorase inh	WT yeast gro inh	ROMK primary
COCCNC(=S)NCc1ccc2[nH]c3c(c2c1)CCCC3	-	-	-	-	-	-
COc1ccc(N2CCN(C(=O)c3ccc(Cn4c(=S)[nH]c5ccc(N6CCOCC6)cc5c4=O)cc3)CC2)cc1	-	91	-	-	-	-
O=S(=O)(c1cccc(C(F)(F)F)c1)N(CCCN1CCOCC1)Cc1cccs1	-	100.3	-	-	-	.
FC(F)(F)c1cc(-c2ccco2)nc2ncnn12	-	-	-	-	-	-
COC(=O)c1ccc(NC(=O)Nc2ccc(F)c(Cl)c2)cc1	-	-	-	-	62	.
Cc1ccc(S(=O)(=O)/C(C#N)=C/c2c(N3CCC(C(N)=O)CC3)nc3ccccn3c2=O)cc1	-	-	-	-	-	.
CN1/C(=C\C(=S)Nc2ccccc2)C(C)(C)c2ccccc21	-	-	-	-	61	-
Cc1ccccc1N(CC(=O)NCCc1ccccc1)C(=O)c1ccc(N2CCCC2)nc1	-	61	-	-	-	.
CC1CCN(CCOc2cccc(Br)c2)CC1	-	71.0	-	-	-	.
O=C(CSc1nnnn1-c1ccc(F)cc1)c1ccc(O)c(O)c1	-	-	-	50	-	-
CC(C)(C)n1nnnc1C(c1cccs1)N1CCN(C(=O)c2ccco2)CC1 (stereo not given)	-	-	-	-	-	.
Cn1c(C(=O)NCCCN2CCCCCC2)cc2c(=O)n(C)c3ccccc3c21	-	67	-	-	-	.
COc1ccc(-c2[nH]ncc2CN2CCCCCCC2)c(OC)c1	-	-	-	-	-	-
CC(C)Oc1cccc(C(=O)C2CCCN(S(C)(=O)=O)C2)c1 (stereo not given)	-	-	-	-	-	-
O=C(Cc1ccccc1)Nc1cc(Cl)ccc1Sc1ccccc1	-	59.8	-	-	-	-
CCSc1nnc(NC(=O)CSc2ncccn2)s1	-	-	-	-	-	-
COc1ccccc1NS(=O)(=O)c1cccc(NC(=O)Nc2ccc(Cl)cc2)c1	-	97	-	-	-	-
CC(C)Oc1cccc(C(=O)C2CCCN(Cc3ccc4nonc4c3)C2)c1 (stereo not given)	-	83.4	-	-	-	-
O=S(=O)(c1ccccc1)c1nc(Nc2ccccc2N2CCOCC2)sc1Cl	-	55.9	-	-	-	-
O=C(c1ccc(-c2ccccc2)c(F)c1)C1CCCN(C(=O)c2cncs2)C1 (stereo not given)	.	-	-	-	-	-
CCCCN(C)CC(O)Cn1cc(/C=C/C(=O)c2cccs2)c2ccccc21 (stereo not given)	-	69	-	-	-	.
Cc1cc(C)n(-c2nnc(NCc3ccc(Cl)cc3)nn2)n1	-	90.7	-	-	-	-
CCN(CC)CCNC(=O)c1ccc(NC(C)=O)cc1	-	-	-	-	-	-
Cc1ccccc1N1CCN(Cc2nc(Cc3ccccc3)no2)CC1	-	-	-	-	-	-
COCCn1c(SCC(=O)Nc2ccc(C)cc2C)nc2c(oc3ccccc32)c1=O	-	54	-	-	-	.
CCCC12CN3CCN(CC(C3)/C1=N\NC(=O)c1ccccc1N)C2	-	-	-	-	-	-
CCCCn1c(=NC(=O)c2ccco2)c(C(=O)OCC)cc2c(=O)n3cccc(C)c3nc21	-	.	.	.	.	.
